Test results taken from ChEMBL document CHEMBL4321820, “Identification and Optimization of Mechanism-Based Fluoroallylamine Inhibitors of Lysyl Oxidase-like 2/3” (J Med Chem, 2019).

Key:
[1] = biological target: T1, Lysyl oxidase homolog 2 (Homo sapiens, UniProt Q9Y4K0); assay: Inhibition of recombinant human C-terminal His-tagged […] (1-774 residues) expressed in mouse myeloma cells using putrescine as substrate preincubated with enzyme for 30 mins followed by substrate addition and measured every 2.5 mins for 30 mins by Amplex-Red oxidation assay
T1 sequence (Q9Y4K0 whole entry): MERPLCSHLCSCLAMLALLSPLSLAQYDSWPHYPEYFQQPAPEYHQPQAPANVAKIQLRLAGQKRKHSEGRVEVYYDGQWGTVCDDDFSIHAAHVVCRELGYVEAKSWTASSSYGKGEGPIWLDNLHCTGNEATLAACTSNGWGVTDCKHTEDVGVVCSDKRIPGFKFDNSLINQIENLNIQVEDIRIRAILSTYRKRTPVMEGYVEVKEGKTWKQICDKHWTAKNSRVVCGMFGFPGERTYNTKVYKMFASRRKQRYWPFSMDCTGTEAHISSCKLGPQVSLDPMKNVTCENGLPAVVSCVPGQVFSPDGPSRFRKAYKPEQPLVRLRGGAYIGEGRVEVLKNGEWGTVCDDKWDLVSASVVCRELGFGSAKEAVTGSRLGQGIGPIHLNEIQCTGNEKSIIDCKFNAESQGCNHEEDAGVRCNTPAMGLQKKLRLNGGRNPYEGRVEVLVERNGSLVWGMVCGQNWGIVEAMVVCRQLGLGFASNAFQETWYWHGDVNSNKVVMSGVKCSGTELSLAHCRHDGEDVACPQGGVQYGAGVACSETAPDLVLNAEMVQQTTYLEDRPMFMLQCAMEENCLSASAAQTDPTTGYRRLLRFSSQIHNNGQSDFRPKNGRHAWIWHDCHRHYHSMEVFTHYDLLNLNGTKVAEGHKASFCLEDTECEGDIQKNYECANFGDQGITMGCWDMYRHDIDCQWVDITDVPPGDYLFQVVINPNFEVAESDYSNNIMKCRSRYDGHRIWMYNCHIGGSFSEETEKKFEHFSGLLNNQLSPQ
Method in brief: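 LOXL2 enzyme preincubated with compound for 30 min at 37 °C, then Amplex Red (120 µM) / HRP (1.5 U/mL) mix containing 5 mM putrescine added. Buffer: 1.2 M urea, 50 mM sodium borate, pH 8.2. H2O2 fluorescence (ex 565/em 590) read every 2.5 min for 30 min at 37 °C; BAPN 100 µM as positive control; n≥2.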

[2] = biological target: T2, Protein-lysine 6-oxidase (Bos taurus, UniProt P33072); assay: Inhibition of LOX in bovine aorta using putrescine as substrate preincubated with enzyme for 30 mins followed by substrate addition and measured every 2.5 mins for 30 mins by Amplex-Red oxidation assay; type: tissue-based
T2 sequence (P33072 whole entry): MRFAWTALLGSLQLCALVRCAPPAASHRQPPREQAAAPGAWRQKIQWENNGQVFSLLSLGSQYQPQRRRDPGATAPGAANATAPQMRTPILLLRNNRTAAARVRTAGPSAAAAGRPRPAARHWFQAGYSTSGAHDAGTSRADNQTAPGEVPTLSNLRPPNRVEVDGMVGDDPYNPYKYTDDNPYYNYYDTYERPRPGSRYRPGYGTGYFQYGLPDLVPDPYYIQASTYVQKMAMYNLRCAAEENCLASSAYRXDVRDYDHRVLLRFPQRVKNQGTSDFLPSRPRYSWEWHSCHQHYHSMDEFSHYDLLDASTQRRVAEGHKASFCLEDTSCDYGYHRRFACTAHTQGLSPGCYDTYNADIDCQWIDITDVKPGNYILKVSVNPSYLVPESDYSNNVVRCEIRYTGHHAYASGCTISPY
Method in brief: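 LOX extracted from calf aorta after PBS washing with 4 M urea/50 mM borate pH 8.2, concentrated on 10 kDa filters into 1.2 M urea/borate with protease inhibitors. Preincubated 30 min at 37 °C with compound, then Amplex Red/HRP with 10 mM putrescine; fluorescence read every 2.5 min for 30 min.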

[3] = biological target: T3, Amine oxidase [copper-containing] 3 (Homo sapiens, UniProt Q16853); assay: Substrate activity at recombinant human SSAO assessed as compound oxidation by measuring oxidative turnover at 30 uM measured for 40 mins by horseradish peroxidase-coupled amplex red reagent-based fluorometric assay relative to DMSO; type: ADME
T3 sequence (Q16853 whole entry): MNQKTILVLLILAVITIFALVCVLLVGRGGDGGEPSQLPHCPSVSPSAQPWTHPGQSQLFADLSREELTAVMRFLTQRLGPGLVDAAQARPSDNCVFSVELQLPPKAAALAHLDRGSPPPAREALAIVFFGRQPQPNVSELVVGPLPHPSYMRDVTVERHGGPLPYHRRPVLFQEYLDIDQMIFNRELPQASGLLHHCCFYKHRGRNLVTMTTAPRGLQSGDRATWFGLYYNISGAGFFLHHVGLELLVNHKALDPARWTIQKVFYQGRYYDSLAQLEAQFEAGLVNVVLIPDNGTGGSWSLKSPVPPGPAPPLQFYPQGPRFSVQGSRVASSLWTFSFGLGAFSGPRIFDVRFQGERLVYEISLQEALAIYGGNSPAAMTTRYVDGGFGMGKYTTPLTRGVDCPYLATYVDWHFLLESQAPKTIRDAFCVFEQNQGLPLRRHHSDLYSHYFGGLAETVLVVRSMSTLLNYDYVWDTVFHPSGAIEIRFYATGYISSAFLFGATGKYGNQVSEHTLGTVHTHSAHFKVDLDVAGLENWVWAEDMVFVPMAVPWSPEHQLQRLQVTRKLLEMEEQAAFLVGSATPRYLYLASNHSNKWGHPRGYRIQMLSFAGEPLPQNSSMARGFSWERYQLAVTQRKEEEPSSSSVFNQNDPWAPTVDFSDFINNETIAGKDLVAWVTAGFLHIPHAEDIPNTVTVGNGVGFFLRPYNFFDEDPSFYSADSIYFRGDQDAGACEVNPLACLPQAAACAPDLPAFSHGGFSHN
Method in brief: (§1)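 Compound oxidation measured without substrate by peroxidase-coupled fluorometric read-out of resorufin formation over 40 min at 37 °C in HEPES buffer. Amplex Red 20 µM, HRP 4 U/ml, test compound at final 30 µM. Enzyme source was human recombinant SSAO or AOC4 from diluted dog serum. Benzylamine at 600 µM served as positive control. Signal is expressed relative to DMSO-only background, so a value near 1 means no turnover.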

[4] = Substrate activity at AOC4 in dog serum assessed as compound oxidation by measuring oxidative turnover at 30 uM measured for 40 mins by horseradish peroxidase-coupled amplex red reagent-based fluorometric assay relative to DMSO; type: ADME, cell-free, Canis lupus familiaris; method in brief: as §1

| IC50 ([1]; read-out: pIC50 (converted)) [µM] | IC50 ([2]; read-out: pIC50 (converted)) [µM] | fold change (FC) [3] | fold change (FC) [4] | IC50 ([1]; read-out: IC50) [µM] | IC50 ([2]; read-out: IC50) [µM] | SMILES |
| --- | --- | --- | --- | --- | --- | --- |
| 0.0794 | 6.31 | 2.4 | 1 | – | – | CCOC(=O)c1ccc2c(c1)c(-c1cccc(S(=O)(=O)N(C)C)c1)c(C)n2C/C(F)=C/CN.Cl |
| 0.1 | 2 | 1.4 | > 4 | – | – | Cc1c(-c2cccc(S(=O)(=O)N(C)C)c2)c2ccccc2n1C/C(F)=C/CN.Cl |
| – | – | 1 | 1 | 0.005 | 1.78 | Cc1c(-c2cccc(S(=O)(=O)N(C)C)c2)c2cc(C(=O)O)ccc2n1C/C(F)=C/CN.Cl |
